Activity calls are given as the source filed them. The rule behind the calls is not given here.
Experiments:
[1] = molecular target: T1, 5-hydroxytryptamine receptor 6 (Homo sapiens, UniProt P50406); experiment: Displacement of [3H]LSD from human cloned 5HT6 receptor expressed in human HeLa cells by glass fiber filtration assay; assay type: cell-based
How it was run: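 Radioligand binding to human cloned 5-HT6 receptors stably expressed in HeLa cells. Ki values were determined.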

[2] = Selectivity ratio of IC50 for histamine H1 receptor to IC50 for human recombinant 5HT6 receptor
[3] = Selectivity ratio of IC50 for dopamine D2 receptor to IC50 for human recombinant 5HT6 receptor
[4] = Selectivity ratio of IC50 for NET to IC50 for human recombinant 5HT6 receptor
[5] = molecular target: T1, 5-hydroxytryptamine receptor 6; experiment: Antagonist activity at human recombinant 5HT6 receptor expressed in CHO cells assessed as inhibition of 5-HT-stimulated cAMP accumulation by luminometry; assay type: functional, cell-based
How it was run: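 Non-radioactive cell-based functional assay in CHO cells expressing 5-HT6 receptor; antagonism read as inhibition of 5-HT-stimulated cAMP accumulation. IC50 and Kb values derived, each the mean of two experiments.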

[6] = Selectivity ratio of IC50 for SERT to IC50 for human recombinant 5HT6 receptor
[7] = molecular target: Cytochrome P450 2D6 (Homo sapiens, UniProt P10635); experiment: Inhibition of human CYP2D6; assay type: ADME
How it was run: (§1)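 Isoform-selective assays using heterologously expressed human CYP2D6 or CYP3A4. IC50 is the mean of duplicate determinations.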

[8] = molecular target: Cytochrome P450 3A4 (Homo sapiens, UniProt P08684); experiment: Inhibition of human CYP3A4; assay type: ADME; how it was run: as §1
[9] = Metabolic stability in Wistar rat liver microsomes at 2.5 uM after 0.5 hrs; assay type: ADME, Microsome
How it was run: (§2)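 Wistar rat or human liver microsomes were incubated with 2.5 µM compound for 0.5 h, and % metabolized was measured.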

[10] = Metabolic stability in human liver microsomes at 2.5 uM after 0.5 hrs; assay type: ADME, Microsome; how it was run: as §2
[11] = Apparent volume of distribution in Wistar rat at 5 mg/kg, iv; assay type: ADME, organism-based; set-up: dose 5 mg/kg, route intravenous; settings: in vivo, read-out: Vz
How it was run: (§3)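 Fasted male Wistar rats received a 5 mg/kg dose orally or iv, with water for injection as vehicle for both routes. n = 3 per route. Plasma parameters were derived per route: AUC, Cmax, t1/2, Vz, clearance, and oral bioavailability (F).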

[12] = system: Rattus norvegicus; experiment: Cognitive enhancing effect in Wistar rat at 10 mg/kg, po by novel object recognition test; assay type: functional, organism-based; set-up: dose 10 mg/kg
How it was run: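 Novel object recognition test in male Wistar rats. Drug or vehicle (PEG 400 50% v/v, 1 mL/kg) was given p.o. 60 min before the test, n=6-9/group. Read-out was exploration time of the familiar versus the novel object, given as mean SEM and analysed by paired t test.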

[13] = species on record: Rattus norvegicus; settings: 10 mg/kg
[14] = Half life in Wistar rat at 5 mg/kg, iv; assay type: ADME, organism-based; set-up: dose 5 mg/kg, route intravenous; settings: in vivo; how it was run: as §3
[15] = AUC in Wistar rat at 5 mg/kg, iv; assay type: ADME, organism-based; set-up: dose 5 mg/kg, route intravenous; settings: plasma; how it was run: as §3
[16] = Oral bioavailability in Wistar rat at 5 mg/kg; assay type: ADME, organism-based; settings: in vivo; how it was run: as §3
[17] = Cmax in Wistar rat at 5 mg/kg, iv; assay type: ADME, organism-based; set-up: dose 5 mg/kg, route intravenous; settings: in vivo; how it was run: as §3
[18] = system: Rattus norvegicus; experiment: Apparent volume of distribution in Wistar rat at 5 mg/kg, po; assay type: ADME, organism-based; set-up: dose 5 mg/kg, route oral; settings: in vivo; how it was run: as §3
[19] = Half life in Wistar rat at 5 mg/kg, po; assay type: ADME, organism-based; set-up: dose 5 mg/kg, route oral; settings: in vivo; how it was run: as §3
[20] = Clearance in Wistar rat at 5 mg/kg, po; assay type: ADME, organism-based; set-up: dose 5 mg/kg, route oral; settings: in vivo; how it was run: as §3
[21] = Clearance in Wistar rat at 5 mg/kg, iv; assay type: ADME, organism-based; set-up: dose 5 mg/kg, route intravenous; settings: in vivo; how it was run: as §3
[22] = Cmax in Wistar rat at 5 mg/kg, po; assay type: ADME, organism-based; set-up: dose 5 mg/kg, route oral; settings: in vivo; how it was run: as §3
[23] = AUC in Wistar rat at 5 mg/kg, po; assay type: ADME, organism-based; set-up: dose 5 mg/kg, route oral; settings: plasma; how it was run: as §3

Cytochrome P450 2D6, sequence (P10635 whole entry, canonical isoform): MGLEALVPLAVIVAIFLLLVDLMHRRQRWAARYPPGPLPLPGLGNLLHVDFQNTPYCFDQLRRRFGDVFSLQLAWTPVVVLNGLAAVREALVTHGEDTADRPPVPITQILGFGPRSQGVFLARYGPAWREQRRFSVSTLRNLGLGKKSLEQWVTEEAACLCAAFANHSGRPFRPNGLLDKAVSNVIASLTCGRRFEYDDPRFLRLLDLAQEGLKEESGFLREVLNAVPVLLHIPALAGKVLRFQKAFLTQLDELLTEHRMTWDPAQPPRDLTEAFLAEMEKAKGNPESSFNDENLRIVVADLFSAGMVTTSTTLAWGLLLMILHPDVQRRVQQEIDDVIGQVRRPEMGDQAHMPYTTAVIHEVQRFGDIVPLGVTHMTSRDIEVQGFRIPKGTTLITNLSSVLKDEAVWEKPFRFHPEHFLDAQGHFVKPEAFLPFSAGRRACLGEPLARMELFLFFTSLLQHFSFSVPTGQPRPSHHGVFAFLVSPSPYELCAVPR
T1 sequence (P50406 whole entry): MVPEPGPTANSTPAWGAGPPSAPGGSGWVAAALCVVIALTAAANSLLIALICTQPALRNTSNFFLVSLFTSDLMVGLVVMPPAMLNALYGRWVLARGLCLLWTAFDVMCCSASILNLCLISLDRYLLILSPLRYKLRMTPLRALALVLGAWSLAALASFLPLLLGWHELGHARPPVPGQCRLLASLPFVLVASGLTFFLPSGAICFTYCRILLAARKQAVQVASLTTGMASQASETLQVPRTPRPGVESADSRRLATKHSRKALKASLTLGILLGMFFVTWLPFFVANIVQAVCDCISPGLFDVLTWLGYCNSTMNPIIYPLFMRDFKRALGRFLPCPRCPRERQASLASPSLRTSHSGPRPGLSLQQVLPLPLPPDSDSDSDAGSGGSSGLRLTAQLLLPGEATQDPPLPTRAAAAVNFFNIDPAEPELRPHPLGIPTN
Cytochrome P450 3A4, sequence (P08684 whole entry): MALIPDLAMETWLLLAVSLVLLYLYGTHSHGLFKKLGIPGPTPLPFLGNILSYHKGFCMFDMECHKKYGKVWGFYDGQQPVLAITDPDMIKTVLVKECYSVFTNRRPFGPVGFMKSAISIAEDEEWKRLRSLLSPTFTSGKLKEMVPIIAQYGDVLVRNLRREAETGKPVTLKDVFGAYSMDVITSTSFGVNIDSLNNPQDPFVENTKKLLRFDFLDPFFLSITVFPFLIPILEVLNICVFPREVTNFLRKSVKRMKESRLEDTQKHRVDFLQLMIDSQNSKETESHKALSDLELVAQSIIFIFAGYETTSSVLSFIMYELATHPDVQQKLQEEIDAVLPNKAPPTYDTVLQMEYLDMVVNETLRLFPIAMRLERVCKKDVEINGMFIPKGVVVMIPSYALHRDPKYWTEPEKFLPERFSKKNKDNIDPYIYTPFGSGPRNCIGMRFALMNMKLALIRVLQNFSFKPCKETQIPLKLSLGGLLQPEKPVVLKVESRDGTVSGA

**Q.** For `CCN1CCN(c2cn(S(=O)(=O)c3ccc(F)cc3)c3ccc(Br)cc23)CC1`, which Ki [1] is on record?
**A.** 10.6 nM

**Q.** Which Ki [1] does the source give for `CN1CCN(c2cn(S(=O)(=O)c3ccccc3Br)c3ccccc23)CC1` here?
**A.** 15.2 nM

**Q.** For `CCN1CCN(c2cn(S(=O)(=O)c3ccccc3Br)c3ccc(Cl)cc23)CC1`, which Ki [1] is on record?
**A.** 20.3 nM

**Q.** Which Ki [1] does the source give for `CCN1CCN(c2cn(S(=O)(=O)c3ccc(OC)cc3)c3cc(Cl)ccc23)CC1` here?
**A.** 82.3 nM

**Q.** Which Ki [1] does the source give for `CC(C)c1ccc(S(=O)(=O)n2cc(N3CCN(C)CC3)c3cc(Br)ccc32)cc1` here?
**A.** 23.2 nM

**Q.** Which Ki [1] does the source give for `CN1CCN(c2cn(S(=O)(=O)c3ccccc3Br)c3ccc(Br)cc23)CC1` here?
**A.** 10.2 nM

**Q.** With `CCN1CCN(c2cn(S(=O)(=O)c3ccc(C(C)C)cc3)c3ccccc23)CC1` as the compound, how does the Ki [1] read?
**A.** 8.6 nM

**Q.** For `CN1CCN(c2cn(S(=O)(=O)c3cccc(Cl)c3)c3ccc(Br)cc23)CC1`, which Ratio IC50 [2] is on record?
**A.** > 50

**Q.** And the Ki [1]?
**A.** 7.8 nM

**Q.** What about the Ratio IC50 [3] of the same compound?
**A.** > 50

**Q.** What about the Ratio IC50 [4] of the same compound?
**A.** > 50

**Q.** What about the IC50 [5] of the same compound?
**A.** 1530 nM

**Q.** What about the Kb [5] of the same compound?
**A.** 3 nM

**Q.** And the Ratio IC50 [6]?
**A.** > 50

**Q.** Which results are given for `CCN1CCN(c2cn(S(=O)(=O)c3ccc(F)cc3)c3ccc(Cl)cc23)CC1`?
**A.** Ratio IC50 [2]: > 50; Ki [1]: 10.7 nM; Ratio IC50 [3]: > 50; Ratio IC50 [4]: > 50; IC50 [5]: 1780 nM; Kb [5]: 3.5 nM; Ratio IC50 [6]: > 50

**Q.** For `CN1CCN(c2cn(S(=O)(=O)c3cccc(Cl)c3)c3ccccc23)CC1`, which Ki [1] is on record?
**A.** 10.8 nM

**Q.** With `CCN1CCN(c2cn(S(=O)(=O)c3ccc4ccccc4c3)c3cc(Cl)ccc23)CC1` as the compound, how does the Ki [1] read?
**A.** 25.5 nM

**Q.** With `CN1CCN(c2cn(S(=O)(=O)c3ccccc3Br)c3cc(Cl)ccc23)CC1` as the compound, how does the Ki [1] read?
**A.** 30.2 nM

**Q.** For `CCN1CCN(c2cn(S(=O)(=O)c3cc(OC)ccc3OC)c3cc(Cl)ccc23)CC1`, which Ki [1] is on record?
**A.** 63.5 nM

**Q.** Which results are given for `CN1CCN(c2cn(S(=O)(=O)c3ccc(F)cc3)c3ccc(Br)cc23)CC1`?
**A.** IC50 [7]: 28800 nM; IC50 [8]: 4610 nM; Ratio IC50 [2]: > 50; Ki [1]: 9.2 nM; Ratio IC50 [3]: > 50; Ratio IC50 [4]: > 50; % metabolism at 0.5 h, 2.5 µM [9]: 99%; IC50 [5]: 322 nM; Kb [5]: 0.6 nM; % metabolism at 0.5 h, 2.5 µM [10]: 96%; Ratio IC50 [6]: > 50

**Q.** With `CN1CCN(c2cn(S(=O)(=O)c3ccc(F)cc3)c3ccccc23)CC1` as the compound, how does the IC50 [7] read?
**A.** 26400 nM

**Q.** And the IC50 [8]?
**A.** 4770 nM

**Q.** What about the Ratio IC50 [2] of the same compound?
**A.** > 50

**Q.** What about the Ki [1] of the same compound?
**A.** 11.8 nM

**Q.** And the Ratio IC50 [3]?
**A.** > 50

**Q.** What about the Ratio IC50 [4] of the same compound?
**A.** > 50

**Q.** What about the % metabolism at 0.5 h, 2.5 µM [9] of the same compound?
**A.** 99%

**Q.** And the IC50 [5]?
**A.** 292 nM

**Q.** And the Kb [5]?
**A.** 0.5 nM

**Q.** And the % metabolism at 0.5 h, 2.5 µM [10]?
**A.** 85%

**Q.** What about the Ratio IC50 [6] of the same compound?
**A.** > 50

**Q.** Which Ki [1] does the source give for `CCN1CCN(c2cn(S(=O)(=O)c3ccc(C(C)C)cc3)c3ccc(Br)cc23)CC1` here?
**A.** 30.1 nM

**Q.** With `CN1CCN(c2cn(S(=O)(=O)c3ccccc3)c3ccccc23)CC1` as the compound, how does the Ki [1] read?
**A.** 15.9 nM

**Q.** Which Ki [1] does the source give for `CC(C)c1ccc(S(=O)(=O)n2cc(N3CCN(C)CC3)c3ccc(Cl)cc32)cc1` here?
**A.** 55.3 nM

**Q.** Which results are given for `CC(C)c1ccc(S(=O)(=O)n2cc(N3CCN(C)CC3)c3ccccc32)cc1`?
**A.** IC50 [7]: 39200 nM; Vd [11]: 51.8 L/kg; Activity [12]: Active; inhibition [13]: Active; IC50 [8]: 5540 nM; half-life [14]: 4.47 h; Ratio IC50 [2]: > 50; AUC [15]: 674 ng·h/mL; Ki [1]: 3.4 nM; Ratio IC50 [3]: > 50; bioavailability [16]: 8%; Cmax [17]: 365 ng/mL; Ratio IC50 [4]: > 50; Vz [18]: 436 L/kg; half-life [19]: 2.35 h; CL/F [20]: 2200 mL/min/kg; % metabolism at 0.5 h, 2.5 µM [9]: 95%; clearance [21]: 133 mL/min/kg; IC50 [5]: 310 nM; Kb [5]: 0.53 nM; Cmax [22]: 40 ng/mL; % metabolism at 0.5 h, 2.5 µM [10]: 80%; AUC [23]: 59 ng·h/mL; Ratio IC50 [6]: > 50

**Q.** For `CCN1CCN(c2cn(S(=O)(=O)c3ccc(C(C)C)cc3)c3ccc(Cl)cc23)CC1`, which Ki [1] is on record?
**A.** 30.5 nM

— ChEMBL document CHEMBL1641587, “Indole-3-piperazinyl derivatives: novel chemical class of 5-HT(6) receptor antagonists” (Bioorg Med Chem Lett, 2011)
